Sampled rows, rich in hits. Any-hit rate of the full collection: about 2.6%.
FGF22 binding-1: FGF22 (human) thermal shift binding. Q9HCT0. recombinant FGF22 thermal shift, SYPRO orange fluorescence; percent of sucrose octasulfate shift, DMSO zero. activity (Tm shift, normalised), % at 9.99 µM. 340,000 compounds, 1.5% hits. AID 651658;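 active = mean Tm shift, scaled 0 neutral to 100 positive control, at about 1.3% or above, every replicate too, limit read from the data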
Target sequence (Q9HCT0 whole entry, looked up): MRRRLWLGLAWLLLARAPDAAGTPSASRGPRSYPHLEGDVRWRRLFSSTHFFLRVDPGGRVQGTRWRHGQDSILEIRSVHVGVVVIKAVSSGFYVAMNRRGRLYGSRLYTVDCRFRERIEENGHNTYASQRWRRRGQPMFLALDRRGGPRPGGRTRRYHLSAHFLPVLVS
UCH37 inh: blocks the human deubiquitinase UCH37. purified proteasome/UCH37, Ub-AMC cleavage fluorescence. inhibition, % (test concentration not listed). 330,000 compounds, 0.33% hits;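 active = mean inhibition over replicate wells above about 20%, limit read from the data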;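 note: 0% = compound-free wells with enzyme and 100% = wells lacking proteasome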
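Schedule: 30 min plus 25 min, room temperature / Material: human UCH37 within purified proteasomes / Technique: AMC fluorescence intensity at 355/460 nm / Buffer or medium: pH 7.4 Tris-HCl (50 mM) with ovalbumin, ATP-MgCl2, DTT / Controls: wells without proteasome as full block, compound-free enzyme plus substrate as uninhibited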
CASP6 VEID inh: blocks human caspase-6 cleavage activity. AID 686996. inhibition, % at 12.5 µM. P55212. 350,000 compounds, 0.53% hits. purified caspase-6, Z-VEID-R110 cleavage fluorescence;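 active = mean inhibition across replicates at least about 35%, with every replicate also reaching that limit, limit read from the data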;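 note: 0% = median of neutral control wells and 100% = no fluorescence left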
NSD2 inh: blocks human histone methyltransferase NSD2. NSD2 peptide methylation, AlphaScreen, 120 min. inhibition, % at 12.5 µM. 310,000 compounds, 0.54% hits. AID 743445; in the data active = inhibition above about 50%
SIRT5 inh: sirtuin-5 (human) deacylase inhibition | inhibition, % at 15 µM | 330,000 compounds, 1.1% hits | Q9NXA8 | Purified SirT5, succinyl-peptide AMC, trypsin-coupled fluorescence; in the data active = inhibition above about 15%
Target sequence (Q9NXA8 whole entry, looked up): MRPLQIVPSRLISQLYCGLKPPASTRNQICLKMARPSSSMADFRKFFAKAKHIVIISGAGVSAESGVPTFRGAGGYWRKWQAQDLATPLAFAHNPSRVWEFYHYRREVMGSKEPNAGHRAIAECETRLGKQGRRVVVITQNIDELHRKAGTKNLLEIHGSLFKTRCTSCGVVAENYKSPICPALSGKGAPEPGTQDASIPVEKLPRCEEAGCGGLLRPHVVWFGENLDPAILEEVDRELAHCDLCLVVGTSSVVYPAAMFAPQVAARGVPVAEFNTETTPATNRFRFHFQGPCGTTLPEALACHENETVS
FGF22 binding-2: binders of human FGF22 by thermal shift; shares compounds with FGF22 binding-1; recombinant FGF22 thermal shift, SYPRO orange fluorescence; thermal shift activity, °C (ΔTm) at 38 µM; 1,000 compounds, 2% hits; AID 720646;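 active = fitted rise in melting shift crosses a set limit at or below the top valid dose tested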
SYPRO no-protein: counter-screen for FGF22 binders: compound-only thermal shift, no protein; shares compounds with FGF22 binding-1; compound-only SYPRO orange thermal shift counter-screen; AC50, µM (doses to about 38 µM); 1,000 compounds, 2% hits; AID 743019;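 active = rising signal whose fitted curve reaches the 0.54 level within the top valid dose, showing a melting point, actives reach about 13 µM in these data; inactive = the rest, including activity in the opposite direction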; note: value is where the raw curve crosses a fixed level and not half-maximal
Starred values were filed as active, the others as inactive; i = inactive; x = no result shown; [ ] = remark or other dose.

SMILES	FGF22 binding-1	UCH37 inh	CASP6 VEID inh	NSD2 inh	SIRT5 inh	FGF22 binding-2	SYPRO no-protein
CN1/C(=C\C(=O)COC(=O)Cn2nnc(-c3ccccc3)n2)C(C)(C)c2ccccc21	x	-1	x	-33	x	x	x
COC(=O)[C@]1(Cc2ccccc2)N[C@H](CN(C)S(=O)(=O)c2ccc(C)cc2)[C@@H]2C(=O)N(Cc3ccccc3)C(=O)[C@@H]21	1.4*	5	4	x	8	-0.13	i
CCC(=O)N[C@@H]1C=C[C@@H](CC(=O)NCc2ccc(OC)cc2)O[C@@H]1CO	1	x	1	x	1	x	x
Nc1nc(-c2cccnc2)nn1C(=O)c1ccc(F)cc1	1.7*	2	0	-1	-4	0.22	i
CN=C(N)NC(=O)Nc1c(C)cccc1C	0	3	-3	-2	-4	x	x
Cc1nc2ccc(C(=O)N/N=C/c3ccccc3O)cc2[nH]1	1.5*	x	-6	2	1	0.001	i
CCOC(=O)C1CCCN(C(=O)c2c(-c3ccccc3)noc2C)CC1 (stereo not given)	0	x	1	-1	x	x	x
CNC(=O)C[C@H]1CC[C@H]2[C@@H](COC[C@@H](O)CN2C(=O)c2ccccn2)O1	0	x	-4	x	0	x	x
O=C(Nc1nnc(-c2ccccc2Cl)o1)c1ccc(S(=O)(=O)N2CCCCCC2)cc1	x	0	x	x	x	x	x
O=C(COC(=O)CSc1ccc([N+](=O)[O-])cc1)NCCC1=CCCCC1	5.5*	13	3	x	11	0.16	i
COC(=O)C[C@H]1CC[C@H]2[C@H](COc3ccc(NS(=O)(=O)c4ccc(F)cc4)cc3C(=O)N2C)O1	0	x	3	x	-2	x	x
COc1cc(C=NNC(=O)c2cccnc2)ccc1OC(=O)c1ccc([N+](=O)[O-])cc1	x	7	x	x	x	x	x
N/C(=N\OC(=O)c1ccco1)c1ccccc1	x	-1	x	6	x	x	x
COc1ccc(OC)c(Nc2ccc(Nc3cc(OC)ccc3OC)nn2)c1	1.8*	3	-1	7	0	-0.071	i
Cc1noc(C)c1NC(=O)Nc1ccc2c(c1)CC(=O)N([C@@H](C)CO)C[C@H](C)[C@@H](CN(C)Cc1ccc3c(c1)OCO3)O2	1.5*	x	-1	x	0	0.13	i
Oc1[nH]c2ccccc2c1N=Nc1ccc(C(F)(F)F)cn1	x	3	x	-2	x	x	x
COc1ccc(S(=O)(=O)N(C)C[C@H]2OCCCC[C@@H](C)Oc3ccc(NC(=O)Nc4cccc5ccccc45)cc3C(=O)N([C@H](C)CO)C[C@@H]2C)cc1	1	x	0	x	0	x	x
CC12CCC(=O)N1C(C(=O)Nc1nc(-c3ccc(F)cc3)cs1)CS2 (stereo not given)	0	-1	18	-7	-3	x	x
C[C@@H]1CN([C@H](C)CO)C(=O)Cc2cc(N(C)C)ccc2O[C@@H]1CN(C)Cc1ccc(Cl)c(Cl)c1	40*	x	1	x	3	x	i
COC(=O)C[C@@H]1CC[C@H]2[C@@H](COc3ccc(NC(=O)NC(C)C)cc3C(=O)N2C)O1	1.3*	x	-1	x	-5	0.025	i
O=C(CON=Cc1ccccc1Cl)N1CCCc2ccccc21	x	4	x	x	x	x	x
O=C(O)c1ccccc1Nc1ccc([N+](=O)[O-])cc1	1.7*	6	-5	4	5	0.34	i
O=C(C1CC1)N1CC2(C1)[C@H](c1ccccc1)[C@@H](CO)N2Cc1ccc(Cl)cc1	2.9*	x	0	x	-4	0.16[42 µM]	i
COc1cc(/C=N/NC(=O)c2ccncc2)ccc1OCC(=O)Nc1cccc([N+](=O)[O-])c1	1.9*	x	1	2	2	-0.027	i
CCC1=NN(C(=O)c2ccccc2Br)C(O)(c2ccc(Br)cc2)C1 (stereo not given)	0	3	1	1	-1	x	x
COc1ccc(NC(=O)CC2C(=O)N(Cc3ccco3)C(=S)N2C(C)C)cc1 (stereo not given)	0	3	7	1	-1	x	x
CCc1cccc(NS(=O)(=O)c2ccc3c(c2)NC(=O)CC(=O)N3)c1	1.7*	0	3	-1	-2	0.08	i
COc1cc(/C=N/NC(=O)c2ccncc2)ccc1OCC(=O)Nc1ccc(C)c(C)c1	0	x	2	0	1	x	x

Bioassay records: PubChem, several laboratories
